According to ChEMBL document CHEMBL3046618, “Syntheses and biological activities of pyranyl-substituted cinnamates” (Biosci Biotechnol Biochem, 2001):

How the values were obtained:
Rhizoctonia solani = assay: Antifungal activity against Rhizoctonia solani assessed as fungal growth inhibition at 100 ppm relative to untreated control; assay type: functional; conditions: read-out: GI
Procedure, shortened: (§1)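 Fungus precultured on potato dextrose agar (1.5% agar) for four days at 27°C before testing. Compounds tested at 100 ppm in triplicate. Growth inhibition (%) relative to untreated control.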

Brassica rapa = assay: Toxicity against Brassica rapa assessed as plant growth inhibition at 100 ppm relative to untreated control; assay type: organism-based; conditions: in vivo
Procedure, shortened: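 Seedlings held three days at 27°C in darkness, then radicle and hypocotyl lengths measured. Growth inhibition (%) calculated for each organ against control. Each experiment run three times.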

[Sclerotium] delphinii = Antifungal activity against Sclerotium delphinii assessed as fungal growth inhibition at 100 ppm relative to untreated control; assay type: functional; conditions: Agroathelia delphinii; read-out: GI; procedure, shortened: as §1

SMILES	inhibition of growth at 100 ppm (Rhizoctonia solani)	growth inhibition (GI) (Brassica rapa)	inhibition of growth at 100 ppm ([Sclerotium] delphinii)
Cc1cc(OC(=O)/C=C/c2ccccc2C)cc(=O)o1	70%	80%	20%
Cc1cc(OC(=O)/C=C/c2ccccc2Cl)cc(=O)o1	60%	20%	20%
Cc1cc(OC(=O)/C=C/c2cccc(F)c2)cc(=O)o1	> 60%	> 50%	30%
CC(C)c1ccc(/C=C/C(=O)Oc2cc(CCc3ccccc3)oc(=O)c2)cc1	40%	10%	> 30%
Cc1cc(OC(=O)/C=C/c2ccc(Cl)cc2)cc(=O)o1	> 60%	> 60%	30%
Cc1cccc(/C=C/C(=O)Oc2cc(CCc3ccccc3)oc(=O)c2)c1	50%	40%	30%
O=C(/C=C/c1cccc(F)c1)Oc1cc(CCc2ccccc2)oc(=O)c1	40%	30%	> 30%
O=C(/C=C/c1ccccc1)Oc1cc(CCc2ccccc2)oc(=O)c1	20%	30%	30%
Cc1cc(O)cc(=O)o1 [4-HYDROXY-6-METHYLPYRAN-2-ONE]	≤ 10%		20%
Cc1ccc(/C=C/C(=O)Oc2cc(C)oc(=O)c2)cc1	70%	30%	10%
Cc1cc(OC(=O)/C=C/c2ccccc2F)cc(=O)o1	60%	30%	> 40%
O=C(/C=C/c1ccc(F)cc1)Oc1cc(CCc2ccccc2)oc(=O)c1	10%	40%	10%
Cc1cc(OC(=O)/C=C/c2ccc(F)cc2)cc(=O)o1	70%	> 50%	30%
Cc1cccc(/C=C/C(=O)Oc2cc(C)oc(=O)c2)c1	70%	40%	40%
Cc1ccccc1/C=C/C(=O)Oc1cc(CCc2ccccc2)oc(=O)c1	50%	> 60%	40%
O=C(/C=C/c1ccc(Cl)cc1)Oc1cc(CCc2ccccc2)oc(=O)c1	10%	20%	> 30%
Cc1cc(OC(=O)/C=C/c2ccc(C(C)C)cc2)cc(=O)o1	80%	20%	≤ 50%
O=C(/C=C/c1ccccc1F)Oc1cc(CCc2ccccc2)oc(=O)c1	10%	40%	10%
Cc1cc(OC(=O)/C=C/c2ccccc2)cc(=O)o1	> 60%	30%	20%
Cc1ccc(/C=C/C(=O)Oc2cc(CCc3ccccc3)oc(=O)c2)cc1	50%	30%	≤ 10%
O=C(/C=C/c1cccc(Cl)c1)Oc1cc(CCc2ccccc2)oc(=O)c1	40%	50%	10%
O=C(/C=C/c1ccccc1Cl)Oc1cc(CCc2ccccc2)oc(=O)c1	40%	30%	> 30%
COc1cc(CCc2ccccc2)oc(=O)c1 [DIHYDRO-5,6-DEHYDROKAWAIN]	50%	0%	50%
Cc1cc(OC(=O)/C=C/c2cccc(Cl)c2)cc(=O)o1	60%	<= 70%	40%
